In ChEMBL document CHEMBL1154607, “Searching for new cures for tuberculosis: design, synthesis, and biological evaluation of 2-methylbenzothiazoles” (J Med Chem, 2009) one finds MIC, IC50 and MCC data, which are given here for 38 molecules.

The subject of data set [1] is Mycobacterium tuberculosis. In words: Antimycobacterial activity against Mycobacterium tuberculosis H37Rv after 7 days by microplate alamar blue assay. Type of data set: functional. Particulars: 168 h. The essentials: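 M. tuberculosis H37Rv growth inhibition was read by microplate Alamar blue assay (MABA). The value is reported as the minimum inhibitory concentration (MIC), in μM.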
Background: The colour change of resazurin is a common sign of viable cells or microbes.

The next data set has as its system Plasmodium falciparum. As to the kind of experiment: Antimicrobial activity against chloroquine and pyrimethamine-resistant Plasmodium falciparum K1 in erythrocytes. Type of data set: functional, organism-based.
Data set [2] concerns Trypanosoma brucei rhodesiense. As to the kind of experiment: Antimicrobial activity against Trypanosoma brucei rhodesiense STIB 900 trypomastigote forms. Type of data set: functional, organism-based.
For the next data set, the system named is Trypanosoma cruzi. As to the kind of experiment: Antimicrobial activity against Trypanosoma cruzi Tulahuen C2C4 amastigote forms infected in rat L6 cells. Type of data set: functional, organism-based.
The test system of another data set is Leishmania donovani. In words: Antimicrobial activity against Leishmania donovani MHOM/ET/67/L82 axenic amastigote forms. It counts as functional, organism-based.
The nature of data set [3]: Cytotoxicity against african green monkey Vero cells after 72 hrs. Particulars: chlorocebus sabaeus, read-out: MIC. Type of data set: cell-based. A digest of the protocol:
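Toxicity was tested in Vero cells, and the value is reported as IC50 in μM.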

Converted amounts (≈) assume the structure as drawn.

Regarding `Cc1nc2cc(OCc3cc(C(=O)N[C@H](C(=O)NNC(=O)c4ccncc4)c4ccccc4)no3)ccc2s1`, in data set [1], it took 47.5 µM (≈ 25.8 µg/mL) to inhibit growth (MIC).

`COC(=O)[C@@H](NC(=O)c1cc(COc2nc3ccccc3s2)on1)c1ccccc1`: the IC50 is greater than 5 µM with Plasmodium falciparum, 88.6 µM in data set [2], 26.8 µM with Trypanosoma cruzi and 4.99 µM in the data set on Leishmania donovani. In data set [1], this molecule showed an MIC of 15.2 µM (≈ 6.44 µg/mL). For the same molecule, the MCC at 72 h in data set [3] was greater than 128 µM.

`COC(=O)c1ccccc1NC(=O)c1cc(COc2ccc3sc(C)nc3c2)on1`: the MIC in data set [1] is 30.2 µM (≈ 12.8 µg/mL). For the same molecule, the MCC at 72 h in data set [3] is greater than 128 µM.

In turn, `Cc1nc2cc(OCc3cc(C(=O)N4CCCCC4)no3)ccc2s1` came in with an MIC in data set [1] of 120 µM (≈ 42.7 µg/mL).

In data set [1], `COC(=O)[C@H](CCSC)NC(=O)c1cc(COc2ccc3sc(C)nc3c2)on1` registered an MIC of 3.7 µM (≈ 1.61 µg/mL). In addition, the MCC at 72 h in data set [3] is greater than 128 µM.

As for `Cc1nc2cc(OCc3cc(C(=O)N[C@H](C(=O)O)c4ccccc4)no3)ccc2s1`, the 50% inhibitory concentration (IC50) was greater than 5 µM with Plasmodium falciparum, 89.5 µM in data set [2], greater than 90 µM with Trypanosoma cruzi and 32.3 µM in the data set on Leishmania donovani. The molecule further yielded an MIC in data set [1] greater than 128 µM.

`Cc1nc2cc(OCc3cc(C(=O)N(C)C)no3)ccc2s1` displayed an MIC in data set [1] greater than 128 µM.

Take `COC(=O)[C@@H](NC(=O)c1cc(COc2cccc3sc(C)nc23)on1)c1ccccc1`: the IC50 is greater than 5 µM in the data set with Plasmodium falciparum, greater than 90 µM in data set [2], 18.8 µM in the data set with Trypanosoma cruzi and 4.12 µM with Leishmania donovani. Further, the MIC in data set [1] worked out at 7.4 µM (≈ 3.24 µg/mL). In addition, the MCC at 72 h in data set [3] is greater than 128 µM.

Turning to `Cc1nc2cc(OCc3cc(C(=O)N4CCN(C)CC4)no3)ccc2s1`, the MIC in data set [1] was greater than 128 µM. In addition, the MCC at 72 h in data set [3] is greater than 128 µM.

As to `Cc1nc2cc(OCc3cc(C(=O)O)no3)ccc2s1`, the MIC in data set [1] is greater than 128 µM.

Regarding `CCN(CC)C(=O)c1cc(COc2ccc3sc(C)nc3c2)on1`, the MIC in data set [1] was greater than 128 µM.

Take `COC(=O)[C@@H](NC(=O)c1cc(COc2ccccc2)on1)c1ccccc1`: the IC50 was greater than 5 µM in the data set with Plasmodium falciparum, greater than 90 µM in data set [2], 45.9 µM with Trypanosoma cruzi and 13.5 µM with Leishmania donovani. For the same molecule, the lowest concentration to inhibit growth in data set [1] (MIC) was 3.5 µM (≈ 1.28 µg/mL). The MCC at 72 h in data set [3] is greater than 128 µM.

`COC(=O)[C@@H](NC(=O)c1cc(COc2ccc3sc(-c4cccc(C(F)(F)F)c4)nc3c2)on1)c1ccccc1` had an MIC in data set [1] of 59.5 µM (≈ 33.8 µg/mL).

`COC(=O)[C@H](Cc1ccccc1)NC(=O)c1cc(COc2ccc3sc(C)nc3c2)on1`: the MIC in data set [1] was found to be 14.4 µM (≈ 6.5 µg/mL). Further, the MCC at 72 h in data set [3] is greater than 128 µM.

For the molecule `COC(=O)[C@@H](NC(=O)c1nc(COc2ccc3sc(C)nc3c2)cs1)c1ccccc1`, the IC50 in the data set on Plasmodium falciparum turned out to be 4.86 µM; in data set [2], 37.5 µM; in the data set with Trypanosoma cruzi, 14.5 µM; in the data set on Leishmania donovani, 4.44 µM. In addition, inhibition of growth in data set [1] (MIC) required 62.5 µM (≈ 28.3 µg/mL).

Molecule `Cc1nc2cc(OCc3cc(C(=O)N4CCOCC4)no3)ccc2s1` yielded an MIC in data set [1] greater than 128 µM.

The molecule `COC(=O)[C@@H](NC(=O)c1cc(COc2ccc3sc(C)nc3c2)on1)c1ccccc1Cl` gave an MIC in data set [1] of 15.5 µM (≈ 7.31 µg/mL). Further, the MCC at 72 h in data set [3] is greater than 128 µM.

In the case of `COC(=O)[C@H](CC(C)C)NC(=O)c1cc(COc2ccc3sc(C)nc3c2)on1`, the IC50 in the data set with Plasmodium falciparum was found to be 4.57 µM; in data set [2], 18.7 µM; with Trypanosoma cruzi it was 12.3 µM; in the data set on Leishmania donovani, 2.79 µM. Moreover, the MIC in data set [1] came out at 3.8 µM (≈ 1.59 µg/mL). In addition, the MCC at 72 h in data set [3] is greater than 128 µM.

As for `COC(=O)[C@@H](NC(=O)c1cc(COc2ccc3sc(C)nc3c2)on1)c1ccccc1`, the IC50 is 3.97 µM in the data set on Plasmodium falciparum, 74.2 µM in data set [2], greater than 90 µM in the data set on Trypanosoma cruzi and 27.5 µM in the data set with Leishmania donovani. In data set [1], the MIC came to 1.4 µM (≈ 0.612 µg/mL). Moreover, in data set [3], the MCC at 72 h was greater than 128 µM.

In data set [1], `COC(=O)[C@@H](NC(=O)c1ccc2sc(C)nc2c1)c1ccccc1` had an MIC of 13 µM (≈ 4.43 µg/mL). For the same molecule, the MCC at 72 h in data set [3] was greater than 128 µM.

On to `Cc1nc2cc(OCc3cc(C(=O)N4CCNCC4)no3)ccc2s1`, for which the MIC in data set [1] was greater than 128 µM.

Turning to `Cc1nc2cc(OCc3cc(C(=O)N[C@H](C(=O)NO)c4ccccc4)no3)ccc2s1`, the IC50 with Plasmodium falciparum was 1.82 µM; in data set [2] it was 0.415 µM; in the data set with Trypanosoma cruzi, 6.2 µM; in the data set with Leishmania donovani, 3.25 µM. Moreover, the minimum inhibitory concentration (MIC) in data set [1] was greater than 128 µM.

`Cc1nc2cc(OCc3cc(C(=O)N4CCCCO4)no3)ccc2s1`: the MIC in data set [1] worked out at 7.8 µM (≈ 2.8 µg/mL).

For the molecule `COC(=O)[C@H](NC(=O)c1cc(COc2ccc3sc(C)nc3c2)on1)c1ccccc1`, the IC50 came out at 3.33 µM with Plasmodium falciparum, 89.5 µM in data set [2], 37.5 µM in the data set with Trypanosoma cruzi and 22.3 µM in the data set on Leishmania donovani. In data set [1], the MIC was 1.9 µM (≈ 0.831 µg/mL). Also, the MCC at 72 h in data set [3] is greater than 128 µM.

As to `Cc1nc2cc(OCc3cc(C(=O)NCc4ccccc4)no3)ccc2s1`, the IC50 with Plasmodium falciparum was 3.43 µM; in data set [2] it was 86.9 µM; in the data set on Trypanosoma cruzi, greater than 90 µM; with Leishmania donovani, 8.8 µM. The MIC in data set [1] is greater than 128 µM.

Regarding `CCOC(=O)c1cc(COc2ccc3sc(C)nc3c2)on1`, the MIC in data set [1] is greater than 128 µM.

In the case of `Cc1nc2cc(OCc3cc(C(=O)NO)no3)ccc2s1`, the 50% inhibitory concentration (IC50) in the data set with Plasmodium falciparum worked out at 2.76 µM; in data set [2], 1.85 µM; in the data set on Trypanosoma cruzi it was 15.9 µM; with Leishmania donovani, 6.06 µM. The molecule further showed an MIC in data set [1] greater than 128 µM.

`Cc1nc2cc(OCc3cc(C(=O)N[C@H](CO)c4ccccc4)no3)ccc2s1`: the IC50 with Plasmodium falciparum is 2.56 µM; in data set [2] it was 31.2 µM; in the data set with Trypanosoma cruzi it was greater than 90 µM; in the data set with Leishmania donovani it was greater than 90 µM. In data set [1], this molecule gave an MIC greater than 128 µM.

Regarding `COC(=O)[C@@H](NC(=O)c1cc(C)on1)c1ccccc1`, the IC50 in the data set on Plasmodium falciparum is greater than 5 µM; in data set [2], greater than 90 µM; with Trypanosoma cruzi, greater than 90 µM; in the data set with Leishmania donovani it was 56.3 µM. In data set [1], inhibition of growth (MIC) required 37 µM (≈ 10.1 µg/mL). The MCC at 72 h in data set [3] was greater than 128 µM.

The molecule `COC(=O)[C@@H](NC(=O)c1cc(COc2ccc3sc(C)nc3c2)on1)c1ccc(OC)cc1` displayed an MIC in data set [1] of 12.2 µM (≈ 5.7 µg/mL). Besides, the MCC at 72 h in data set [3] is greater than 128 µM.

Consider `COC(=O)[C@@H](NC(=O)c1cc(COc2ccc3sc(C)nc3c2)on1)c1ccc(O)cc1`, for which the IC50 amounted to 2.5 µM in the data set with Plasmodium falciparum, 88.9 µM in data set [2], 26.4 µM in the data set with Trypanosoma cruzi and 4.48 µM in the data set with Leishmania donovani. The lowest concentration to inhibit growth in data set [1] (MIC) was 15.4 µM (≈ 6.98 µg/mL). Also, the MCC at 72 h in data set [3] is greater than 128 µM.

Consider `Cc1nc2cc(OCc3cc(C(=O)NNC(=O)c4ccncc4)no3)ccc2s1`, for which the IC50 in the data set with Plasmodium falciparum is greater than 5 µM; in data set [2], 38 µM; in the data set with Trypanosoma cruzi, greater than 90 µM; in the data set with Leishmania donovani, greater than 90 µM. In addition, the MIC in data set [1] came to 4.4 µM (≈ 1.8 µg/mL). In addition, the MCC at 72 h in data set [3] is greater than 128 µM.

In data set [1], `COC(=O)[C@@H](NC(=O)c1cc(COc2ccc3sc(C)nc3c2)on1)C(C)C` came in with an MIC greater than 128 µM.

Take `COC(=O)[C@@H](NC(=O)c1cc(CSc2nc3ccccc3s2)on1)c1ccccc1`: the IC50 in the data set on Plasmodium falciparum was greater than 5 µM; in data set [2] it was 88.9 µM; in the data set with Trypanosoma cruzi it was 16.9 µM; with Leishmania donovani, 6.03 µM. In data set [1], this molecule gave an MIC of 13 µM (≈ 5.71 µg/mL). Also, the MCC at 72 h in data set [3] was greater than 128 µM.

Regarding `O=C(Cn1ccnc1[N+](=O)[O-])NCc1ccccc1` [BENZNIDAZOLE], half-maximal inhibition with Trypanosoma cruzi (IC50) was put at 0.521 µM.

In the case of `NNC(=O)c1ccncc1` [ISONIAZID], inhibition of growth in data set [1] (MIC) required 0.5 µM (≈ 0.0686 µg/mL). The MCC at 72 h in data set [3] is greater than 128 µM.

Molecule `CCCCCCCCCCCCCCCCOP(=O)([O-])OCC[N+](C)(C)C` [MILTEFOSINE] showed an IC50 with Leishmania donovani of 0.142 µM.

`CO[C@H]1/C=C/O[C@@]2(C)Oc3c(C)c(O)c4c(O)c(c(/C=N/N5CCN(C)CC5)c(O)c4c3C2=O)NC(=O)/C(C)=C\C=C\[C@H](C)[C@H](O)[C@@H](C)[C@@H](O)[C@@H](C)[C@H](OC(C)=O)[C@@H]1C` [RIFAMPIN] came in with an MIC in data set [1] of 0.1 µM (≈ 0.0823 µg/mL). In addition, the MCC at 72 h in data set [3] amounted to 127 µM.

In general, MIC refers to the lowest concentration found to suppress growth. As usually defined, the IC50 is the midpoint of a concentration-inhibition curve.
